ChEMBL document CHEMBL4834426, “Antimalarial Benzimidazole Derivatives Incorporating Phenolic Mannich Base Side Chains Inhibit Microtubule and Hemozoin Formation: Structure-Activity Relationship and In Vivo Oral Efficacy Studies” (J Med Chem, 2021)
Calls of active or inactive are those of the source. The rule behind the calls is not given here.

Tests used:
Hemozoin = experiment: Inhibition of Beta-hematin in early ring stage Plasmodium falciparum parasitized red blood cells assessed as hemozoin formation formation after 32 hrs by Giemsa staining based haemocytometric counting method
[1] = Oral bioavailability in Balb/c mouse at 10 mg/kg measured up to 24 hrs by LC-MS/MS analysis; format: ADME, organism-based; conditions: in vivo
Outline: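 Male Balb/c mice, not fasted, food and water ad libitum; single oral dose. Tail-vein blood into heparinized tubes at 0.5, 1, 3, 5, 7, 9 and 24 h, stored at −80 °C. Whole blood protein-precipitated with acetonitrile containing internal standard, analyzed by LC−MS/MS (LOQ 2 ng/mL). Parameters by noncompartmental analysis with curve stripping. Mean of three mice per point.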

Plasmodium falciparum [2] = experiment: Antiplasmodial activity against […] Plasmodium falciparum NF54 late gametocytes transfected with GFP-Luc […] at 1 uM incubated for 48 hrs by microscopy based luciferase reporter gene assay relative to control; format: functional
Outline: (§1)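 NF54-Pfs16-GFP-Luc gametocytes, assays set up day 5 (early, stage II/III) or day 10 (late, stage IV/V). Culture at 2−3% gametocytemia, 1.5% hematocrit, 48 h drug exposure at 37 °C under 90% N₂/5% O₂/5% CO₂. Lysates mixed with luciferin; bioluminescence read with 10 s integration. Dual-point: one biological repeat in technical triplicate. Methylene blue (5 μM) reference.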

Plasmodium falciparum [3] = experiment: Antimalarial activity against asexual blood stage drug-sensitive Plasmodium falciparum NF54 infected in erythrocytes assessed as reduction in parasitemia incubated up to 72 hrs by [3H]hypoxanthine incorporation assay; format: functional, organism-based
Outline: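 [³H]-Hypoxanthine incorporation assay (modified) on asexual blood-stage P. falciparum in vitro. IC₅₀ values are means of ≥2 independent experiments.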

[4] = Volume of distribution at steady state in Balb/c mouse at 3 mg/kg, iv measured up to 24 hrs by LC-MS/MS analysis; format: ADME, organism-based; conditions: in vivo, read-out: Vdss
Outline: (§2)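 Intravenous dosing in male Balb/c mice, fed ad libitum. Tail-vein blood sampled into heparinized tubes at 0.17, 0.5, 1, 3, 5, 7, 9 and 24 h, frozen at −80 °C. Blood extracted by acetonitrile protein precipitation with internal standard; LC−MS/MS quantitation, LOQ 2 ng/mL. Noncompartmental analysis based on curve stripping.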

Plasmodium falciparum [5] = experiment: Antiplasmodial activity against […] Plasmodium falciparum NF54 late gametocytes transfected with GFP-Luc […] incubated for 48 hrs by microscopy based luciferase reporter gene assay relative to control; format: functional, organism-based; conditions: NF54, 48 h
Outline: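 Transgenic NF54-Pfs16-GFP-Luc gametocytes, read by luciferase reporter. Early assays were set up on day 5 (50% stage II/50% stage III) and late assays on day 10 (40% stage IV/60% stage V). Luciferin was added to lysates at room temperature and bioluminescence read. Methylene blue (5 μM) was the reference. Single-point screens at 1 and 5 μM used n=1 in technical triplicate. IC₅₀ came from a normalized nonlinear fit, n≥3 in triplicate.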

Plasmodium falciparum [6] = experiment: Antiplasmodial activity against […] Plasmodium falciparum NF54 early gametocytes transfected with GFP-Luc […] at 5 uM incubated for 48 hrs by microscopy based luciferase reporter gene assay relative to control; format: functional; outline: as §1
[7] = AUC (0 to t) in Balb/c mouse at 3 mg/kg, iv measured up to 24 hrs by LC-MS/MS analysis; format: ADME, organism-based; parameters: dose 3 mg/kg, time <=24; conditions: in vivo; outline: as §2
[8] = Metabolic stability in human liver microsomes assessed as compound remaining at 1 uM incubated for 30 mins by LC-MS/MS analysis; format: ADME, Microsome; conditions: read-out: Stabilty
Outline: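 Single-point design: 1 μM compound with 0.4 mg/mL liver microsomes in 0.1 M phosphate buffer pH 7.4 for 30 min. Quenched with ice-cold acetonitrile containing carbamazepine internal standard, centrifuged, analyzed by LC−MS/MS. Percent remaining from internal-standard-corrected peak areas at 30 min versus 0 min. Propranolol, midazolam and MMV390048 as controls.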

[9] = Kinetic solubility of the compound in pH 6.5 incubated for 24 hrs by HPLC-DAD analysis; format: physicochemical; conditions: buffer, read-out: Kinetic_solubility
Outline: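 Miniaturized shake-flask method. 10 mM DMSO stock dried down, phosphate buffer pH 6.5 added, shaken 24 h at 25 °C. Centrifuged 3500g for 15 min; supernatant analyzed by HPLC-DAD against 10−220 μM DMSO calibration curve. Reserpine, hydrocortisone and MMV390048 as controls.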

Plasmodium falciparum [10] = experiment: Antiplasmodial activity against […] Plasmodium falciparum NF54 late gametocytes transfected with GFP-Luc […] at 5 uM incubated for 48 hrs by microscopy based luciferase reporter gene assay relative to control; format: functional; outline: as §1
CHO = experiment: Cytotoxicity against CHO cells assessed as inhibition of cell viability by MTT assay; format: cell-based; conditions: Cricetulus griseus

For `CCNCc1cc(Cl)cc(Nc2nc3cc(F)c(F)cc3n2Cc2ccc(C(F)(F)F)cc2)c1O`, the Activity (Hemozoin) was “inactive”, the bioavailability [1] was 24% and the inhibition at 1 µM (Plasmodium falciparum [2]) was 0%. The IC50 (Plasmodium falciparum [3]) was 0.19 µM, the Vd [4] was 5.8 L/kg and the IC50 (Plasmodium falciparum [5]) was > 5 µM. The inhibition at 5 µM (Plasmodium falciparum [6]) was 91%, the AUCt [7] was 443 µmol·min/L and the remaining at 0.5 h, 1 µM [8] was > 99%. The solubility kinetic at 24 h [9] was < 5 µM, the inhibition at 5 µM (Plasmodium falciparum [10]) was 0% and the IC50 (CHO) was > 50 µM.
